Article PMC4837022 (Nature chemical biology, 2016)

Key:
Type in all cases: cell-based, murine
[1] = test system: CD4+ T-cell blasts (S-phase entry); test: S-phase entry by EdU labeling, delayed inhibitor addition; details: GDC-0941 1.5 µM added 12 hours after IL-2 stimulation
[2] = test system: CD4+ T-cell blasts; test: IL-2-driven T-cell proliferation; details: Mus musculus, read-out: EC90 for blocking T-cell proliferation
[3] = test system: pSTAT5 in CD4+ T-cell blasts; test: pSTAT5 time course after IL-2 stimulation; details: tofacitinib 50 nM
Summary of the method: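 Rested mouse CD4+ T-cell blasts received 15 nM test compound or a reference JAK inhibitor (50 nM), 2 h before or 90 min after rhIL-2 (50 u/mL). pSTAT5 and pS6 (Ser240/244) were read by phosphoflow at the indicated times from 15 min onward: 2% PFA fixation, 90% methanol permeabilisation, barcoding. MFI was normalised to the 15-min DMSO maximum and given as mean ± SEM of 4–10 independent experiments.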

SMILES | S-phase entry [1] | EC90 [2] [nM] | reduction of pSTAT5 levels during the second wave [3] [%]
CS(=O)(=O)N1CCN(Cc2cc3nc(-c4cccc5[nH]ncc45)nc(N4CCOCC4)c3s2)CC1 [GDC0941] | prevented the majority of cells from entering S-phase | – | –
C[C@@H]1CCN(C(=O)CC#N)C[C@@H]1N(C)c1ncnc2[nH]ccc12 [tofacitinib] | – | 50 | > 50
